Active and inactive are the calls of the source. The rule behind the calls is not given here.
Tests used:
Nucleic Acid = experiment: Inhibition of superoxide anion induced DNA damage of Escherichia coli pBR322 at 300 uM by gel electrophoresis; assay type: functional
Procedure, shortened: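 Supercoiled pBR322 plasmid DNA (1 µg/µL) was exposed to xanthine (2 mM)/xanthine oxidase (0.7 U/mL) in 10 mM phosphate buffer, pH 7.4, with compound for 20 min at 37 °C. SOD and quercetin served as comparators. Mixtures were electrophoresed on 1.0% agarose with ethidium bromide (0.05 µg/mL) in TAE, 100 V, 30 min.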

[1] = tested on: Radical scavenging activity; experiment: Antioxidant activity assessed as DPPH radical scavenging activity; assay type: functional
Neutrophil [2] = experiment: Inhibition of fMLP/cytochalasin B-stimulated super oxide anion generation in Sprague-Dawley rat neutrophils; assay type: functional, cell-based
Procedure, shortened: (§1)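 Peripheral blood neutrophils were isolated from Sprague-Dawley rats. Stimulus was fMLP (0.3 µM) with cytochalasin B (5 µg/mL) for 30 min, or PMA (3 nM). Superoxide was measured as SOD-inhibitable cytochrome c reduction. DPI was the reference inhibitor. IC50 was taken from concentration–response curves; means ± SD, n = 3–6.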

Neutrophil [3] = experiment: Inhibition of PMA-stimulated super oxide anion generation in Sprague-Dawley rat neutrophils; assay type: functional, cell-based; procedure, shortened: as §1
RAW264.7 [4] = experiment: Inhibition of LPS-induced TNFalpha release in mouse RAW264.7 cells pretreated 1 hr before LPS challenge by enzyme immunoassay; assay type: functional, cell-based
Procedure, shortened: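 RAW 264.7 murine macrophages were incubated with compound (diluted from DMSO stock; final DMSO <0.5% v/v), then stimulated with LPS. Secreted TNF-α in culture supernatant was quantified by EIA kit. Data are means ± SD, n = 3–6. IC50 was taken from concentration–response curves.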

RAW264.7 [5] = experiment: Inhibition of LPS-induced nitric oxide generation in mouse RAW264.7 cells pretreated 1 hr before LPS challenge by Griess method; assay type: functional, cell-based
Procedure, shortened: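 Plated RAW 264.7 cells were preincubated with compound for 1 h at 37 °C, then stimulated with LPS at 1 µg/mL for 24 h. Nitrite accumulated in the medium was measured by the Griess reaction. Results are % inhibition at a single concentration or IC50 from concentration curves. Data are means ± SD, n = 3–6. Final DMSO <0.5%.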

RAW264.7 [6] = experiment: Inhibition of LPS-induced iNOS protein expression in mouse RAW264.7 cells at 10 uM pretreated 1 hr before LPS challenge by Western blot; assay type: functional, cell-based
Procedure, shortened: (§2)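 RAW 264.7 cells were pretreated 1 h with compound at 3 or 10 µM, then given LPS at 50 ng/mL for 24 h. Cells were washed with PBS, lysed in Laemmli SDS buffer and run on 10% SDS–PAGE, then transferred to PVDF and blocked in 5% milk/TBST. Blots were probed with monoclonal anti-iNOS (1:1000, 1 h) and HRP anti-mouse IgG (1:10,000), with ECL detection.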

RAW264.7 [7] = experiment: Inhibition of LPS-induced iNOS protein expression in mouse RAW264.7 cells at 3 uM pretreated 1 hr before LPS challenge by Western blot; assay type: functional, cell-based; procedure, shortened: as §2
[8] = target: Xanthine dehydrogenase/oxidase (Homo sapiens, UniProt P47989); experiment: Inhibition of xanthine oxidase
Procedure, shortened: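 Xanthine oxidase activity measured at 25 °C with xanthine as substrate, in 70 mM phosphate buffer (pH 7.5), following a modified published protocol. Compounds were taken from 30 mM DMSO stocks diluted in DMSO, with final DMSO below 0.5% (v/v).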

Sequence of Xanthine dehydrogenase/oxidase (P47989 whole entry): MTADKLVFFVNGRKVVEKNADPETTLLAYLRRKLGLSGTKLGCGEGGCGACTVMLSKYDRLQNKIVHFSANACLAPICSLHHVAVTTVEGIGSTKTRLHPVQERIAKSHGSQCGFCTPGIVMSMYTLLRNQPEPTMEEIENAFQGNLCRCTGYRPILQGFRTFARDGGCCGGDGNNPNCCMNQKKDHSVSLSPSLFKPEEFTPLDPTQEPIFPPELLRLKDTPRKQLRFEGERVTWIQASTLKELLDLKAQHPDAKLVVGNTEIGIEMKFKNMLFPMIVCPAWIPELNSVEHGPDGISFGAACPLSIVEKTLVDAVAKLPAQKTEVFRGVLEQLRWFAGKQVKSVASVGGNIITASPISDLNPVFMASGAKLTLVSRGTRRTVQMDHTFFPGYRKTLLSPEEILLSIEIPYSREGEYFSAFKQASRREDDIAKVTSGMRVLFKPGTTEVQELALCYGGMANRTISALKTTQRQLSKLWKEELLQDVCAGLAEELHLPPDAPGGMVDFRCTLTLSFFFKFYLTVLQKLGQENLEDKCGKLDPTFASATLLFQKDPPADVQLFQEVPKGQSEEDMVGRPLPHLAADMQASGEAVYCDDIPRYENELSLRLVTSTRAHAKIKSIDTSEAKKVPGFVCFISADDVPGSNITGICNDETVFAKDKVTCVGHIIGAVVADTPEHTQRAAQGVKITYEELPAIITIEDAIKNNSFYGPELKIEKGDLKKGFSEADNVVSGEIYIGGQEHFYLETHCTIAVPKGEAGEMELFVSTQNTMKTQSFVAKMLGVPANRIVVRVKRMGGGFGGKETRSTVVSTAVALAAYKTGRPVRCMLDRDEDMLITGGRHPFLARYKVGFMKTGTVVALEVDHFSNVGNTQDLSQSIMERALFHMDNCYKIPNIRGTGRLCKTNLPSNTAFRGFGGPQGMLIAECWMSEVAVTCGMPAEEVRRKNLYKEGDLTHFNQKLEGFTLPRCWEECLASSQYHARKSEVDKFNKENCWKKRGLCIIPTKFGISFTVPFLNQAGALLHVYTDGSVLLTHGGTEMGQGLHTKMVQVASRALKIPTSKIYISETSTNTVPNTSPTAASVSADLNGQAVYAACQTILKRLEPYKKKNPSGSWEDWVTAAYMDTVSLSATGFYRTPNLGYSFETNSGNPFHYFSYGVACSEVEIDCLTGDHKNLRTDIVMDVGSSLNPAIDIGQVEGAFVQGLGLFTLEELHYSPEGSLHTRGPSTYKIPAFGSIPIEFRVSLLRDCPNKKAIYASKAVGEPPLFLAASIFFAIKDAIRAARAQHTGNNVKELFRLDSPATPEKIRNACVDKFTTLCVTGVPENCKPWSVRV

Row | SMILES | inhibition (Nucleic Acid) | inhibition [1] | IC50 (RAW264.7 [4]) | inhibition (RAW264.7 [4]) | IC50 (RAW264.7 [5]) | also measured
1 | C=C(C)[C@@H]1CC[C@]2(C)[C@H](C(=O)C=C3[C@@H]4C[C@@](C)(C(=O)NC(C)C)CC[C@]4(C)CC[C@]32C)[C@@]1(C)CCC(=O)O | Active | inactive |  |  |  | IC50 (Neutrophil [2]): 9.8 µM; inhibition (Neutrophil [2]): Dose-dependent effect
2 | c1ccc2c(c1)[I+]c1ccccc1-2 [DIPHENYLENEIODONIUM CHLORIDE] |  |  |  |  |  | IC50 (Neutrophil [3]): 1.8 µM; inhibition (Neutrophil [3]): Dose-dependent effect; IC50 (Neutrophil [2]): 2.7 µM; inhibition (Neutrophil [2]): Dose-dependent effect
3 | C=C(C)[C@@H]1CC[C@]2(C)[C@H](C(=O)C=C3[C@@H]4C[C@@](C)(C(=O)OC)CC[C@]4(C)CC[C@]32C)[C@@]1(C)CCC(=O)O |  |  | 26.1 µM | Dose-dependent effect |  | 
4 | C=C(C)[C@@H]1CC[C@]2(C)[C@H](C(=O)C=C3[C@@H]4C[C@@](C)(C(=O)OC)CC[C@]4(C)CC[C@]32C)[C@@]1(C)CCC(=O)OC |  |  |  |  | > 30 µM | 
5 | C=C(C)[C@@H]1CC[C@]2(C)[C@H](C(=O)C=C3[C@@H]4C[C@@](C)(C(=O)OCc5ccccc5)CC[C@]4(C)CC[C@]32C)[C@@]1(C)CCC(=O)OC | Active | inactive | 13.7 µM | Dose-dependent effect | > 30 µM | IC50 (Neutrophil [3]): 17 µM; inhibition (Neutrophil [3]): Dose-dependent effect
6 | C=C(C)[C@@H]1CC[C@]2(C)[C@H](C(=O)C=C3[C@@H]4C[C@@](C)(C(=O)NC(C)C)CC[C@]4(C)CC[C@]32C)[C@@]1(C)CCC(=O)OC | Active | inactive |  |  | 13.1 µM | inhibition (RAW264.7 [6]): Active; IC50 (Neutrophil [3]): 15.6 µM; inhibition (Neutrophil [3]): Dose-dependent effect; inhibition (RAW264.7 [7]): Active
7 | O=c1c(-c2ccc(O)cc2)coc2cc(O)cc(O)c12 [GENISTEIN] |  |  | 26.5 µM | Dose-dependent effect |  | 
8 | C=C(C)[C@@H]1CC[C@]2(C)[C@H](C(=O)C=C3[C@@H]4C[C@@](C)(C(=O)OCc5ccccc5)CC[C@]4(C)CC[C@]32C)[C@@]1(C)CCC(=O)O |  |  | 2.3 µM | Dose-dependent effect |  | 
9 | C=C(C)[C@@H]1CC[C@]2(C)[C@H](C(=O)C=C3[C@@H]4C[C@@](C)(C(=O)O)CC[C@]4(C)CC[C@]32C)[C@@]1(C)CCC(=O)O | Active | inactive |  |  |  | IC50 (Neutrophil [2]): 7 µM; inhibition (Neutrophil [2]): Dose-dependent effect
10 | COC(=O)[C@@]1(C)CC[C@]2(C)CC[C@]3(C)C(=CC(=O)[C@@H]4[C@@]5(C)CCC(=O)OC(C)(C)[C@@H]5CC[C@]43C)[C@@H]2C1 | Active | inactive |  |  |  | IC50 (Neutrophil [3]): 12.9 µM; inhibition (Neutrophil [3]): Dose-dependent effect
11 | CC(=N)NCc1cccc(CN)c1 [1400W] |  |  |  |  | 1.5 µM | 
12 | C=C(C)[C@@H]1CC[C@]2(C)[C@H](C(=O)C=C3[C@@H]4C[C@@](C)(C(=O)Nc5ccccc5)CC[C@]4(C)CC[C@]32C)[C@@]1(C)CCC(=O)O |  |  | 27.7 µM | Dose-dependent effect |  | 
13 | Oc1ncnc2[nH]ncc12 [ALLOPURINOL] |  | inactive |  |  |  | inhibition (INH) [8]: Not Active
14 | C=C(C)[C@@H]1CC[C@]2(C)[C@H](C(=O)C=C3[C@@H]4C[C@@](C)(C(=O)OC(C)C)CC[C@]4(C)CC[C@]32C)[C@@]1(C)CCC(=O)OC |  |  |  |  | > 30 µM | 
15 | C=C(C)[C@@H]1CC[C@]2(C)[C@H](C(=O)C=C3[C@@H]4C[C@@](C)(C(=O)Nc5ccccc5)CC[C@]4(C)CC[C@]32C)[C@@]1(C)CCC(=O)OC |  |  | 15.5 µM | Dose-dependent effect |  | 
16 | CC1(C)C(=O)CC[C@]2(C)[C@H]3C(=O)C=C4[C@@H]5C[C@@](C)(C(=O)O)CC[C@]5(C)CC[C@@]4(C)[C@]3(C)CC[C@@H]12 | Active | inactive |  |  | > 30 µM | inhibition (INH) [8]: Not Active; IC50 (Neutrophil [2]): 10.3 µM; inhibition (Neutrophil [2]): Dose-dependent effect
17 | CC1(C)[C@@H](O)CC[C@]2(C)[C@H]3C(=O)C=C4[C@@H]5C[C@@](C)(C(=O)O)CC[C@]5(C)CC[C@@]4(C)[C@]3(C)CC[C@@H]12 [ENOXOLONE] |  |  | 1.3 µM | Dose-dependent effect |  | 
